The target of data set [1] is T1, Gonadotropin-releasing hormone receptor (Homo sapiens, UniProt P30968).
T1 sequence (P30968 whole entry): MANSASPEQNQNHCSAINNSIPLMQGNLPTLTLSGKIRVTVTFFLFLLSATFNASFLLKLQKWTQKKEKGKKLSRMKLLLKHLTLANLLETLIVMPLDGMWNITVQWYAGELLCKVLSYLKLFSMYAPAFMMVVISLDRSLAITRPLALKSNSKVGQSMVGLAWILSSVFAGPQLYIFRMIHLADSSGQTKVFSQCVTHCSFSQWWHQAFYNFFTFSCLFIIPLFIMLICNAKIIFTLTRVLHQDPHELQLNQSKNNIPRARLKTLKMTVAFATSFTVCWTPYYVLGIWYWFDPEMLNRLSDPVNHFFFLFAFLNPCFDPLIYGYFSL
As to the kind of experiment: Antagonist concentration required to inhibit specific binding of [125I]leuprorelin to human luteinizing releasing hormone receptor in cloned chinese hamster ovary (CHO) cells. The data set is classed as cell-based.

A short description of data set [2]: Tested for oral absorption in Cynomolgus Monkey at the dose of 10 mg/kg, activity expressed as Cmax. The data set is classed as ADME, organism-based, Macaca fascicularis. Further details: dose 10 mg/kg, route oral. The following applies: in vivo. In short, it runs like this:
(§1)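 Single oral dose of 10 mg/kg as suspension in 0.5% methylcellulose to female cynomolgus monkeys (4–8 years, n = 3). Forearm-vein heparin plasma taken at 1, 3 and 6 h, deproteinized with 5% acetonitrile/0.05% TFA, compound measured by reverse-phase HPLC with UV detection at 320 nm.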

Data set [3] deals with Cynomolgus monkey. As to the kind of experiment: (§2) Tested for oral absorption in Cynomolgus Monkey at the dose of 10 mg/kg, activity expressed as area under curve (AUC). Also on record: dose 10 mg/kg, route oral. The data set is classed as ADME, organism-based, Macaca fascicularis. As to conditions: in vivo. In short, it runs like this: as §1
The nature of data set [4]: Tested for oral absorption in Cynomolgus Monkey at the dose of 10 mg/kg, activity expressed as Tmax (time required for Cmax). The format is ADME, organism-based, Macaca fascicularis. Also on record: dose 10 mg/kg, route oral. As to conditions: in vivo. In short, it runs like this:
as §1

Data set [5] in a line: as §2. The format is ADME, organism-based, Macaca fascicularis. Also on record: dose 10 mg/kg, route oral. As to conditions: in vivo. In short, it runs like this: as §1
Data set [6] in a line: Tested for plasma LH concentration in Castarted male Cynomolgus monkeys for oral administration at the dose of 10 mg/kg after 4 h. The format is functional, Cercopithecidae. In short, it runs like this: (§3)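 Male cynomolgus monkeys (4–9 years), castrated more than 6 months earlier and chair-restrained, given 10 mg/kg orally (3 mL/kg, n = 3) in 0.5% methylcellulose with 1.2% citric acid; vehicle group n = 3. Femoral-vein heparin plasma taken at 0–48 h; LH measured by mouse testicular cell bioassay. Mean ± SEM, also as % of 0 h value.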

A short description of data set [7]: Tested for plasma LH concentration in Castarted male Cynomolgus monkeys for oral administration at the dose of 10 mg/kg after 48 h. The data set is classed as functional, Cercopithecidae. Summed up: as §3
Data set [8] can be described thus: Tested for plasma LH concentration in Castarted male Cynomolgus monkeys for oral administration at the dose of 10 mg/kg after 8 h. The data set is classed as functional, Cercopithecidae. Summed up:
as §3

The nature of data set [9]: Tested for plasma LH concentration in Castarted male Cynomolgus monkeys for oral administration at the dose of 30 mg/kg after 0 h. The data set is classed as functional, Cercopithecidae. Summed up: (§4)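 Castrated (more than 6 months) male cynomolgus monkeys aged 4–9 years, chair-restrained, dosed orally at 30 mg/kg (3 mL/kg, n = 3) as suspension in 0.5% methylcellulose/1.2% citric acid; vehicle controls n = 3. Plasma LH from femoral-vein samples through 48 h, assayed by bioassay with mouse testicular cells; mean ± SEM and % of pretreatment.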

The nature of data set [10]: Tested for plasma LH concentration in Castarted male Cynomolgus monkeys for oral administration at the dose of 30 mg/kg after 2 h. The format is functional, Cercopithecidae. Summed up:
as §4

A short description of data set [11]: Tested for plasma LH concentration in Castarted male Cynomolgus monkeys for oral administration at the dose of 30 mg/kg after 24 h. The data set is classed as functional, Cercopithecidae. Summed up:
as §4

The nature of data set [12]: Tested for plasma LH concentration in Castarted male Cynomolgus monkeys for oral administration at the dose of 30 mg/kg after 4 h. The format is functional, Cercopithecidae. In short, it runs like this: as §4
Data set [13] is described as follows: Tested for plasma LH concentration in Castarted male Cynomolgus monkeys for oral administration at the dose of 30 mg/kg after 48 h. The format is functional, Cercopithecidae. In short, it runs like this:
as §4

The nature of data set [14]: Tested for plasma LH concentration in Castarted male Cynomolgus monkeys for oral administration at the dose of 30 mg/kg after 8 h. The data set is classed as functional, Cercopithecidae. In short, it runs like this:
as §4

A short description of data set [15]: Tested for plasma LH concentration in Castarted male Cynomolgus monkeys for oral administration at the dose of 10 mg/kg after 0 h. The data set is classed as functional, Cercopithecidae. In short, it runs like this:
as §3

A short description of data set [16]: Tested for plasma LH concentration in Castarted male Cynomolgus monkeys for oral administration at the dose of 10 mg/kg after 2 h. The data set is classed as functional, Cercopithecidae. Summed up:
as §3

Data set [17] is described as follows: Tested for plasma LH concentration in Castarted male Cynomolgus monkeys for oral administration at the dose of 10 mg/kg after 24 h. The format is functional, Cercopithecidae. In short, it runs like this:
as §3

Regarding `CCC(=O)Nc1ccc(-c2sc3c(c2CN(C)Cc2ccccc2)c(=O)n(-c2cccc(OC)c2)c(=O)n3Cc2c(F)cccc2F)cc1`, in data set [1], the half-maximal inhibitory concentration (IC50) (usually the point on the concentration scale where inhibition reaches its midpoint) is 0.2 nM.

`CNC(=O)Nc1ccc(-c2sc3c(c2CN(C)Cc2ccccc2)c(=O)n(-c2ccccc2)c(=O)n3Cc2c(F)cccc2F)cc1` yielded a 50% inhibitory concentration (IC50) in data set [1] of 0.1 nM.

`CCC(=O)Nc1ccc(-c2sc3c(c2CN(C)Cc2ccccc2)c(=O)n(-c2ccccc2)c(=O)n3Cc2c(F)cccc2F)cc1`: the peak concentration (Cmax) (as a rule, the peak of the concentration-time curve) in [2] worked out at 630 nM. Besides, in [3], the AUC (in general, the area under the concentration-time curve, a measure of exposure) came out at 2.5 µM·h. Moreover, in data set [4], the Tmax (commonly the time from dosing to the highest level) amounted to 3 h.

In [1], `CCC(=O)N(C)c1ccc(-c2sc3c(c2CN(C)Cc2ccccc2)c(=O)n(-c2cccc(OC)c2)c(=O)n3Cc2c(F)cccc2F)cc1` showed an IC50 of 20 nM.

`CCONC(=O)Nc1ccc(-c2sc3c(c2CN(C)Cc2ccccc2)c(=O)n(-c2ccccc2)c(=O)n3Cc2c(F)cccc2F)cc1` came in with an IC50 in [1] of 0.2 nM.

In data set [1], `COc1ccc(-c2sc3c(c2CN(C)Cc2ccccc2)c(=O)n(-c2ccccc2)c(=O)n3Cc2c(F)cccc2F)cc1` registered an IC50 of 50 nM.

In the case of `COc1ccc(-c2sc3c(c2CN(C)Cc2ccccc2)c(=O)n(CC(C)C)c(=O)n3Cc2c(F)cccc2F)cc1`, the IC50 in data set [1] was 400 nM.

Consider `COc1ccc(-c2sc3c(c2CN(C)Cc2ccccc2)c(=O)n(Cc2ccccc2)c(=O)n3Cc2c(F)cccc2F)cc1`, for which, in data set [1], the IC50 turned out to be 400 nM.

For `CC(C)ONC(=O)Nc1ccc(-c2sc3c(c2CN(C)Cc2ccccc2)c(=O)n(-c2ccccc2)c(=O)n3Cc2c(F)cccc2F)cc1`, the IC50 in data set [1] came to 0.6 nM.

`CN(Cc1ccccc1)Cc1c(-c2ccc(NC(=O)NO)cc2)sc2c1c(=O)n(-c1ccccc1)c(=O)n2Cc1c(F)cccc1F` yielded an IC50 in [1] of 0.4 nM.

In turn, `COc1ccc(-c2sc3c(c2CN(C)Cc2ccccc2)c(=O)n(-c2ccccc2Cl)c(=O)n3Cc2c(F)cccc2F)cc1` returned an IC50 in [1] of 80 nM.

Take `COc1ccc(-c2sc3c(c2CN(C)Cc2ccccc2)c(=O)n(-c2ccc(Cl)cc2)c(=O)n3Cc2c(F)cccc2F)cc1`: the IC50 in data set [1] came to 200 nM.

`COc1ccc(-c2sc3c(c2CN(C)Cc2ccccc2)c(=O)n(-c2cccc(Cl)c2)c(=O)n3Cc2c(F)cccc2F)cc1`: the IC50 in data set [1] was found to be 200 nM.

As to `COc1cccc(-n2c(=O)c3c(CN(C)Cc4ccccc4)c(-c4ccc([N+](=O)[O-])cc4)sc3n(Cc3c(F)cccc3F)c2=O)c1`, the IC50 in [1] amounted to 20 nM.

On to `CC(C)NC(=O)Nc1ccc(-c2sc3c(c2CN(C)Cc2ccccc2)c(=O)n(-c2ccccc2)c(=O)n3Cc2c(F)cccc2F)cc1`, for which the IC50 in data set [1] was 0.2 nM.

`COc1cccc(-n2c(=O)c3c(CN(C)Cc4ccccc4)c(-c4ccc(N)cc4)sc3n(Cc3c(F)cccc3F)c2=O)c1` showed an IC50 in data set [1] of 1 nM.

Take `CN(Cc1ccccc1)Cc1c(-c2ccc(NC(=O)c3ccccc3)cc2)sc2c1c(=O)n(-c1ccccc1)c(=O)n2Cc1c(F)cccc1F`: the IC50 in [1] is 1 nM.

In the case of `CC(C)C(=O)Nc1ccc(-c2sc3c(c2CN(C)Cc2ccccc2)c(=O)n(-c2ccccc2)c(=O)n3Cc2c(F)cccc2F)cc1`, the IC50 in data set [1] is 0.4 nM.

`COc1ccc(-c2sc3c(c2CN(C)Cc2ccccc2)c(=O)n(-c2ccc(OC)cc2)c(=O)n3Cc2c(F)cccc2F)cc1` yielded an IC50 in data set [1] of 30 nM.

Compound `COc1cccc(-n2c(=O)c3c(CN(C)Cc4ccccc4)c(-c4ccc(NC(=O)C(C)C)cc4)sc3n(Cc3c(F)cccc3F)c2=O)c1` returned an IC50 in data set [1] of 0.3 nM.

The compound `COc1ccc(-c2sc3c(c2CN(C)Cc2ccccc2)c(=O)n(-c2ccccc2OC)c(=O)n3Cc2c(F)cccc2F)cc1` displayed an IC50 in [1] of 200 nM.

`COc1ccc(-c2sc3c(c2CN(C)Cc2ccccc2)c(=O)n(-c2cccc(OC)c2)c(=O)n3Cc2c(F)cccc2F)cc1` registered an IC50 in data set [1] of 20 nM.

Regarding `CCNC(=O)Nc1ccc(-c2sc3c(c2CN(C)Cc2ccccc2)c(=O)n(-c2ccccc2)c(=O)n3Cc2c(F)cccc2F)cc1`, the Cmax in data set [2] was found to be 63 nM. Moreover, the AUC in data set [5] was determined as 0.27 µM·h. Moreover, the Tmax in data set [4] came to 3 h.

With `COc1ccc(-c2sc3c(c2CN(C)Cc2ccccc2)c(=O)n(C2CCCCC2)c(=O)n3Cc2c(F)cccc2F)cc1`, in [1], the 50% inhibitory concentration (IC50) was determined as 700 nM.

For `CONC(=O)Nc1ccc(-c2sc3c(c2CN(C)Cc2ccccc2)c(=O)n(-c2ccccc2)c(=O)n3Cc2c(F)cccc2F)cc1` [SUFUGOLIX], the highest level in data set [2] (Cmax) was 210 nM. Further, in [5], the AUC is 0.85 µM·h. In data set [4], the Tmax stood at 6 h. In addition, the LH concentration in data set [6] was determined as 0.37 mU ml-1; in [7], 0.76 mU ml-1; in data set [8], 0.19 mU ml-1; in data set [9], 0.91 mU ml-1; in data set [10], 0.55 mU ml-1; in [11], 0.1 mU ml-1. The LH concentration in [12] is given as 0.25 mU ml-1; in data set [13] it was 0.71 mU ml-1; in data set [14], 0.13 mU ml-1; in data set [15], 1.01 mU ml-1; in data set [16], 0.74 mU ml-1; in [17] it was 0.18 mU ml-1.

For the origin of these results see ChEMBL document CHEMBL1145009 (J Med Chem, 2003).
